Assay [1] deals with Rattus norvegicus. As to the kind of experiment: Antihypertensive effect in spontaneously hypertensive rat (SHR), expressed as fall in blood pressure (BP) at 50 mg/kg dose given orally. In kind it is functional. The note with it: route oral. The essentials: (§1)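 Male SHR, about 16 weeks old, with systolic pressure above 150 mmHg, held in restraint cages. Tail-cuff occlusion was raised to 250 mmHg and then lowered, after 1 h acclimation and at least 3 baseline readings. Dosing was by daily gavage in 3% cornstarch/5% PEG-400/Tween 80 for 2 or 4 days, with 4–6 rats per drug. Readings at 1, 2, 3 and 24 h; peak fall reported.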

For assay [2], the system named is Rattus norvegicus. As to the kind of experiment: The compound was tested for antihypertensive effect in spontaneously hypertensive rat (SHR), expressed as fall in blood pressure (BP) at 50 mg/kg dose given orally. In kind it is functional. The note with it: route oral. The essentials:
as §1

Assay [3] relates to Rattus norvegicus. As to the kind of experiment: The compound was tested for antihypertensive effect in spontaneously hypertensive rat (SHR), expressed as fall in blood pressure (BP) at 100 mg/kg dose given orally. The note with it: route oral. The class given is functional. The essentials: as §1
The subject of assay [4] is Canis familiaris. As to the kind of experiment: Antihypertensive activity in unanesthetized renal hypertensive dogs measured as mean Blood Pressure at 100 mg per kg dose after peroral administration on day 2. The class given is functional, Canis lupus familiaris. The note with it: route oral. The essentials:
(§2)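 Renal hypertensive dogs, unanesthetized. Test compound given orally once daily as a solid in a gelatin capsule. Blood pressure was taken at 1.5, 3, 6 and 24 h after each daily dose. Activity is the maximum change in mean blood pressure or heart rate over each daily session. Values are mean ± SE, with significance marked at p < 0.05.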

Assay [5] deals with Canis familiaris. As to the kind of experiment: Antihypertensive activity in unanesthetized renal hypertensive dogs measured as mean Blood Pressure at 100 mg per kg dose after peroral administration on day1. The note with it: route oral. In kind it is functional, Canis lupus familiaris. Also on record: unit not given beside the values. The essentials:
as §2

For assay [6], the system named is Rattus norvegicus. As to the kind of experiment: The compound was tested for antihypertensive effect in spontaneously hypertensive rat (SHR), expressed as fall in blood pressure (BP) at 25 mg/kg dose given orally. In kind it is functional. The note with it: route oral. The method in brief: as §1
In assay [7] the test system is Rattus norvegicus. As to the kind of experiment: The compound was tested for antihypertensive effect in spontaneously hypertensive rat (SHR), expressed as fall in blood pressure (BP) at 100 mg/kg dose given orally; Inactive. The class given is functional, organism-based. Also on record: dose 100 mg/kg. The method in brief:
as §1

Assay [8] concerns Canis familiaris. As to the kind of experiment: Antihypertensive activity in unanesthetized renal hypertensive dogs measured as Heart Rate (HR) (beats/min) at 100 mg per kg dose after peroral administration on day 2 (p<0.05). In kind it is functional, Canis lupus familiaris. The note with it: route oral. The essentials:
as §2

In assay [9] the test system is Canis familiaris. As to the kind of experiment: Antihypertensive activity in unanesthetized renal hypertensive dogs measured as Heart Rate (HR) (beats/min) at 100 mg per kg dose after peroral administration on day 3. In kind it is functional, Canis lupus familiaris. The conditions noted are these: route oral. The method in brief: as §2
Assay [10] concerns Canis familiaris. As to the kind of experiment: Antihypertensive activity in unanesthetized renal hypertensive dogs measured as Heart Rate (HR) (beats/min) at 100 mg per kg dose after peroral administration on day1. In kind it is functional, Canis lupus familiaris. The note with it: route oral. The essentials:
as §2

Assay [11] concerns Canis familiaris. As to the kind of experiment: Antihypertensive activity in unanesthetized renal hypertensive dogs measured as mean Blood Pressure at 100 mg per kg dose after peroral administration on day 2 (p<0.05). The note with it: route oral. In kind it is functional, Canis lupus familiaris. The method in brief: as §2
In assay [12] the test system is Canis familiaris. As to the kind of experiment: Antihypertensive activity in unanesthetized renal hypertensive dogs measured as Heart Rate (HR) (beats/min) at 100 mg per kg dose after peroral administration on day 4. The class given is functional, Canis lupus familiaris. The note with it: route oral. The essentials: as §2
The test system of assay [13] is Canis familiaris. As to the kind of experiment: Antihypertensive activity in unanesthetized renal hypertensive dogs measured as mean Blood Pressure at 100 mg per kg dose after peroral administration on day 4 ((p<0.05). In kind it is functional, Canis lupus familiaris. The note with it: route oral. The method in brief:
as §2

Assay [14] has as its system Canis familiaris. As to the kind of experiment: Antihypertensive activity in unanesthetized renal hypertensive dogs measured as mean Blood Pressure at 100 mg per kg dose after peroral administration on day 3 (p<0.05). The class given is functional, Canis lupus familiaris. The note with it: route oral. The essentials: as §2
In assay [15] the test system is Rattus norvegicus. As to the kind of experiment: The compound was tested for antihypertensive effect in spontaneously hypertensive rat (SHR), expressed as fall in blood pressure (BP) at 50 mg/kg dose given orally; Inactive. In kind it is functional, organism-based. Also on record: dose 50 mg/kg. The essentials: as §1
Assay [16] deals with Canis familiaris. As to the kind of experiment: Antihypertensive activity in unanesthetized renal hypertensive dogs measured as mean Blood Pressure at 60 mg per kg dose after peroral administration on day1. The class given is functional, Canis lupus familiaris. The conditions noted are these: route oral. The method in brief:
(§3)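 Renal hypertensive dogs, unanesthetized. Drug given orally once daily as solid in gelatin capsule. Blood pressure and heart rate read at 1.5, 3, 6 and 24 h after each dose. Value is the maximum change over the daily monitored session, mean ± SE. MBP in mm Hg, HR in beats/min, p < 0.05 flagged.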

The subject of assay [17] is Canis familiaris. As to the kind of experiment: Antihypertensive activity in unanesthetized renal hypertensive dogs measured as mean Blood Pressure at 60 mg per kg dose after peroral administration on day 2. In kind it is functional, Canis lupus familiaris. The conditions noted are these: route oral. The method in brief: as §3
Assay [18] relates to Canis familiaris. As to the kind of experiment: Antihypertensive activity in unanesthetized renal hypertensive dogs measured as Heart Rate (HR) (beats/min) at 60 mg per kg dose after peroral administration on day 3. The class given is functional, Canis lupus familiaris. The note with it: route oral. The method in brief:
as §3

Assay [19] has as its system Canis familiaris. As to the kind of experiment: Antihypertensive activity in unanesthetized renal hypertensive dogs measured as mean Blood Pressure at 60 mg per kg dose after peroral administration on day 3. The conditions noted are these: route oral. The class given is functional, Canis lupus familiaris. The method in brief: as §3
Assay [20] concerns Canis familiaris. As to the kind of experiment: Antihypertensive activity in unanesthetized renal hypertensive dogs measured as Heart Rate (HR) (beats/min) at 60 mg per kg dose after peroral administration on day 2. In kind it is functional, Canis lupus familiaris. The conditions noted are these: route oral. The method in brief: as §3
For assay [21], the system named is Canis familiaris. As to the kind of experiment: Antihypertensive activity in unanesthetized renal hypertensive dogs measured as Heart Rate (HR) (beats/min) at 60 mg per kg dose after peroral administration on day1. The class given is functional, Canis lupus familiaris. The note with it: route oral. The essentials:
as §3

The test system of assay [22] is Rattus norvegicus. As to the kind of experiment: The compound was tested for antihypertensive effect in spontaneously hypertensive rat (SHR), expressed as fall in blood pressure (BP) at 50 mg/kg dose given per orally. The class given is functional. The note with it: route oral. The essentials: as §1

Results on 31 compounds are retold here after ChEMBL document CHEMBL1121372, “Synthesis and antihypertensive activity of 5-amino-2-pyridinecarboxylic acid derivatives” (1980).

The source made the active and inactive calls. The calls are words filed in the database; no cut-off is given here.

Compound `CC(C)(C)c1ccc(CNc2ccc(C(=O)O)nc2)cc1` registered a BP in the assay with Rattus norvegicus [1] of less than 20 mmHg.

Take `O=Cc1ccc(NCc2cccc(Cl)c2)cn1`: the BP in the assay with Rattus norvegicus [1] was more than 20 mmHg. In the case of `O=C(O)c1ccc(NCc2cccc(Br)c2)cn1`, the BP in the assay on Rattus norvegicus [1] is on record as more than 20 mmHg. The compound `CC(Nc1ccc(C(=O)O)nc1)c1ccc(F)cc1` (stereo not given) came in with a BP in the assay on Rattus norvegicus [2] of more than 40 mmHg. In the assay on Rattus norvegicus [3], `O=C(O)c1ccc(NCc2cccnc2)cn1` came in with a BP of less than 20 mmHg.

In turn, `O=C(O)c1ccc(NCc2ccc(C(F)(F)F)cc2)cn1` showed a BP with Rattus norvegicus [1] of more than 40 mmHg.

With `CN(Cc1cccc(Cl)c1)c1ccc(C(=O)O)nc1`, the MBP is reported as -25 in the assay with Canis familiaris [4] and -21 in the assay with Canis familiaris [5]. Further, the BP in the assay with Rattus norvegicus [3] is recorded as more than 80 mmHg; in the assay with Rattus norvegicus [6] it was more than 40 mmHg; with Rattus norvegicus [1], more than 80 mmHg. In the assay on Rattus norvegicus [3], `O=C(O)c1ccc(NCCCc2ccccc2)cn1` yielded a BP of more than 40 mmHg. For `O=C(O)c1ccc(NCc2ccccc2Cl)cn1`, in the assay with Rattus norvegicus [3], the BP is reported as more than 60 mmHg. As to `CCCCS(=O)(=O)Nc1ccc(C(=O)O)nc1`, in the assay on Rattus norvegicus [7], the BP result was “inactive”. Regarding `COc1ccc(CNc2ccc(C(=O)O)nc2)cc1F`, in the assay with Rattus norvegicus [1], the BP is recorded as more than 20 mmHg. For the compound `CN(Cc1cccc(Cl)c1)c1ccc(C(N)=O)nc1`, the BP in the assay with Rattus norvegicus [6] was less than 20 mmHg. With `CCOC(=O)Nc1ccc(C(=O)OC)nc1`, in the assay with Rattus norvegicus [7], the BP result is “inactive”. As to `NNC(=O)c1ccc(NCc2ccc(F)cc2)cn1`, in the assay on Rattus norvegicus [1], the BP was more than 40 mmHg. With `O=C(O)c1ccc(NCc2ccc(F)cc2)cn1`, the results for the HR with Canis familiaris [8], in the assay on Canis familiaris [9] and in the assay with Canis familiaris [12] were 60, 52 and 41, respectively. The compound also showed a Maximum change in heart rate in the assay on Canis familiaris [10] of 37. Also, the MBP in the assay on Canis familiaris [11] is given as -41; in the assay on Canis familiaris [5] it was -69; with Canis familiaris [13], -48; in the assay on Canis familiaris [14] it was -49. Also, the BP in the assay on Rattus norvegicus [6] and with Rattus norvegicus [1] was more than 60 mmHg in each case. In the assay with Rattus norvegicus [3], `O=C(Nc1ccc(C(=O)O)nc1)c1ccccc1` returned a BP of more than 20 mmHg. In turn, `COc1cccc(CN(C)c2ccc(C(=O)O)nc2)c1` came in with a BP with Rattus norvegicus [1] of more than 20 mmHg.

`O=C(O)c1ccc(NCc2cc(Cl)cc(Cl)c2)cn1` came in with a BP in the assay with Rattus norvegicus [1] of more than 60 mmHg. Same read-out and setting: the result for `O=C(O)c1ccc(NCc2ccc(F)cc2)c[n+]1[O-]` reads more than 20 mmHg.

Turning to `N#Cc1ccc(NCc2ccc(F)cc2)cn1`, the BP entry in the assay with Rattus norvegicus [15] is “inactive”.

Take `Fc1ccc(CNc2ccc(C3N=NN=N3)nc2)cc1`: in the assay on Rattus norvegicus [1], the BP is reported as more than 60 mmHg. As to `O=C(O)c1ccc(NCc2ccc(Cl)cc2)cn1`, the BP in the assay with Rattus norvegicus [3] is reported as more than 40 mmHg. Compound `Cc1nc(C(=O)O)ccc1NCc1cccc(Cl)c1` returned a BP in the assay on Rattus norvegicus [1] of more than 20 mmHg. On to `O=C(O)c1ccc(NCc2cccc(Oc3ccccc3)c2)cn1`, for which the BP in the assay with Rattus norvegicus [1] is more than 20 mmHg. Take `O=C(O)c1ccc(NS(=O)(=O)c2ccc(Cl)cc2)cn1`: in the assay with Rattus norvegicus [7], the BP result was “inactive”. `NC(=O)c1ccc(NCc2ccc(F)cc2)cn1` registered a BP with Rattus norvegicus [1] of more than 40 mmHg.

On to `CCNC(=O)c1ccc(NCc2ccc(F)cc2)cn1`, for which the BP result in the assay with Rattus norvegicus [15] was “inactive”. Regarding `CCCCc1ccc(C(=O)O)nc1` [FUSARIC ACID], the MBP in the assay on Canis familiaris [16] was -50; in the assay with Canis familiaris [17], -45; in the assay with Canis familiaris [19], -30. The BP in the assay with Rattus norvegicus [3] is listed as more than 60 mmHg. The HR was 33 with Canis familiaris [18], 35 with Canis familiaris [20] and 32 in the assay with Canis familiaris [21]. In turn, `CCCCNc1ccc(C(=O)OC)nc1` registered a BP in the assay on Rattus norvegicus [22] of less than 20 mmHg. `O=C(O)c1ccc(NCc2ccncc2)cn1` yielded a BP in the assay with Rattus norvegicus [1] of more than 20 mmHg. On to `COC(=O)c1ccc(N(C)Cc2cccc(Cl)c2)cn1`, for which, in the assay on Rattus norvegicus [1], the BP was more than 20 mmHg.
